One experiment concerns KB85 (Homo sapiens). Briefly: Concentration required to kill human epidermoid KB85 cell lines containing moderate levels of P-glycoprotein after 3 days of continuous exposure. To be noted: KB85, 72 h.
In experiment [1] the test system is Mus musculus. Kind of experiment: Minimum effective dose against Lox melanoma human xenograft models in athymic mice. In kind it is functional. In outline:
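Lox melanoma cells (1.5–7 × 10^6) were injected sc into athymic mice. At 80–100 mg tumour mass, animals were randomised into groups of 5 or 10 and dosed iv in saline. Tumour length and width were measured weekly, with mass = (L·W²)/2. Relative tumour growth and %T/C were calculated.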

The next experiment concerns KB 3-1. Briefly: Concentration required to kill human epidermoid KB-3-1 cell lines containing very low levels of P-glycoprotein after 3 days of continuous exposure. In kind it is functional, cell-based. The following applies: KB 3-1, 72 h. The method, boiled down: (§1)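 KB-3-1, KB85 and KBV1 cells were plated at densities set to reach 60–90% confluence at analysis. Compounds were serially diluted in medium as 2× stocks and added in duplicate. After 3 days of incubation, cell survival was read by SRB assay and reported as IC50.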

The species entered for experiment [2] is Bos taurus. Kind of experiment: Percent inhibition of bovine microtubule-assisted protein (MAP) rich tubulin polymerisation at concentration of 0.3 uM; (result for 2). Type of experiment: functional. In outline:
(§2)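 Bovine MAP-rich tubulin (final 1.5 mg/mL) was prepared in cold PEM buffer (80 mM NaPIPES pH 6.9, 1 mM MgCl2, 1 mM EGTA) with 1 mM GTP and spun at 12,000g for 10 min at 4 C. It was added to duplicate compound wells (final 0.3 µM); controls held 0.3% DMSO. A340 was read every minute for 60 min at 24 C.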

The test system of experiment [3] is KB. Kind of experiment: Concentration required to kill 50% of human epidermoid KBV1 cell lines containing very high levels of P-glycoprotein after 3 days of continuous exposure. To be noted: 72 h. Type of experiment: functional, cell-based. In outline: as §1
Experiment [4] is filed under the species Bos taurus. Kind of experiment: Percent inhibition of bovine microtubule-assisted protein (MAP) rich tubulin polymerisation at concentration of 0.3 uM. Type of experiment: functional. The method, boiled down: as §2
The subject of experiment [5] is Mus musculus. Briefly: Minimum tolerated dose against Lox melanoma human xenograft models in athymic mice. Type of experiment: functional. For orientation: Xenograft models place foreign cells or tissue in a host animal.
The species named for experiment [6] is Bos taurus. Briefly: Percent inhibition of bovine microtubule-assisted protein (MAP) rich tubulin polymerisation at concentration of 0.3 uM; Not applicable. In kind it is functional. The method, boiled down: as §2
For experiment [7], the system named is KB. Briefly: Concentration required to kill human epidermoid KBV1 cell lines containing very high levels of P-glycoprotein after 3 days of continuous exposure. In kind it is functional, cell-based. To be noted: 72 h. The method, boiled down:
as §1

Active and inactive are the calls of the source. No cut-off for these calls is given here.

On to `CN[C@H](C(=O)N[C@H](C(=O)N(C)[C@H](/C=C(\C)C(=O)O)C(C)C)C(C)(C)C)C(C)(C)c1ccc(C)c(C)c1`, for which the half-maximal inhibitory concentration (IC50) was found to be 1.13 nM in the experiment on KB85 (Homo sapiens), 0.4 nM with KB 3-1 and 39 nM with KB [3]. Further, the MED in the experiment on Mus musculus [1] was 0.2 mpk. Further, the Inhibition in the experiment filed under Bos taurus [2] and in the experiment filed under Bos taurus [4] was 88% throughout. In addition, in the experiment on Mus musculus [5], the MTD was more than 1 mpk.

As to `CN[C@H](C(=O)N[C@H](C(=O)N(C)[C@H](/C=C(\C)C(=O)O)C(C)C)C(C)(C)C)C(C)(C)c1cn(C)c2ccccc12` [HEMIASTERLIN], the IC50 in the experiment with KB85 (Homo sapiens) stood at 1 nM; with KB 3-1, 0.3 nM; with KB [7], 76 nM. In addition, the inhibition entry in the experiment filed under Bos taurus [6] was “inactive”.

Broadly, the IC50 is the concentration needed to halve the response being measured. Read a high IC50 as weaker potency. As usually defined, the Inhibition is how much of the control response was suppressed.

The record behind these values is ChEMBL document CHEMBL1137922, “Synthesis and activity of novel analogs of hemiasterlin as inhibitors of tubulin polymerization: modification of the A segment” (Bioorg Med Chem Lett, 2004).
